Published values from different studies.
Target: Acetylcholinesterase (ACHE, Homo sapiens, UniProt P22303)
Mode: inhibitor

Compound | read-out | method | IC50 [µM]
COc1cccc(C=NNC(=O)c2cc(-c3cn(C)c4ccccc34)on2)c1OC | enzyme activity |  | > 100
O=C(NCCN1CCCCC1)c1cccc([N+](=O)[O-])c1 | enzyme activity | Ellman | 2
CN(C)c1ccc(/C=N/n2c(-c3cc([N+](=O)[O-])c[nH]3)n[nH]c2=S)c(O)c1 | enzyme activity | Ellman | 21.2
O=C(NCCN1CCCCC1)c1cccc(Cl)c1 | enzyme activity | Ellman | 0.63
C#CCN(C)CCCCCCCCOc1cccc(CN(C)c2c3c(nc4ccccc24)CCCC3)c1 | enzyme activity | Ellman | 4.33
O=C(NCCN1CCCCC1)c1ccc([N+](=O)[O-])cc1 | enzyme activity | Ellman | 2.4
C#CCN(C)CCCCCCOCc1ccc(CN(C)c2c3c(nc4ccc(C)cc24)CCCC3)cc1 | enzyme activity | Ellman | 45.8
O=[N+]([O-])c1c[nH]c(-c2n[nH]c(=S)n2/N=C/c2ccc(F)cc2O)c1 | enzyme activity | Ellman | 7.1
C#CCN(C)CCCCCCCOc1cccc(CN(C)c2c3c(nc4ccccc24)CCCC3)c1 | enzyme activity | Ellman | 1.14
O=[N+]([O-])c1c[nH]c(-c2n[nH]c(=S)n2/N=C/c2cc(O)cc(F)c2)c1 | enzyme activity | Ellman | 8.8
COc1ccc(S(=O)(=O)Oc2ccc3ccccc3c2C=NNC(=O)c2ccc(F)cc2)cc1 | enzyme activity | Ellman | 0.114
O=C(NCCN1CCCCC1)c1cccc(F)c1 | enzyme activity | Ellman | 1.6
COc1ccccc1C=NNC(=O)c1cc(-c2cn(C)c3ccccc23)on1 | enzyme activity |  | 34.2
O=[N+]([O-])c1c[nH]c(-c2n[nH]c(=S)n2/N=C/c2ccc(Br)c(Br)c2)c1 | enzyme activity | Ellman | 27.1
COc1ccc(S(=O)(=O)Oc2ccc(C=NNC(=O)c3ccc(F)cc3)cc2)cc1 | enzyme activity | Ellman | 0.0121
Cn1cc(-c2cc(C(=O)NN=Cc3cccc([N+](=O)[O-])c3)no2)c2ccccc21 | enzyme activity |  | 45.6

Compound | read-out | method | IC50 [µM]
O=[N+]([O-])c1c[nH]c(-c2n[nH]c(=S)n2/N=C/c2ccc(Br)c(Cl)c2)c1 | enzyme activity | Ellman | 22.9
C#CCN(C)CCCCOCc1ccc(CN(C)c2c3c(nc4ccccc24)CCCC3)cc1 | enzyme activity | Ellman | 2.36
COC(=O)c1cc(N(C)C(=O)c2ccn3ncc(-c4ccc(C(=O)O)cc4)c3c2)ccc1Cl | cell-free assay |  | > 30
O=[N+]([O-])c1c[nH]c(-c2n[nH]c(=S)n2/N=C/c2c(O)cc(O)cc2O)c1 | enzyme activity | Ellman | 6.2
O=C(NCCN1CCCCC1)c1ccc(F)cc1 | enzyme activity | Ellman | 3.1
O=[N+]([O-])c1c[nH]c(-c2n[nH]c(=S)n2/N=C/c2ccc(F)c([N+](=O)[O-])c2)c1 | enzyme activity | Ellman | 15.5
COc1cccc(C(=O)NCCN2CCCCC2)c1 | enzyme activity | Ellman | 5.2
COc1ccc(S(=O)(=O)Oc2ccc(C=NNC(=O)c3ccc(F)cc3)cc2OC)cc1 | enzyme activity | Ellman | 0.0614
C#CCN(C)CCCCCOCc1ccc(CN(C)c2c3c(nc4ccccc24)CCCC3)cc1 | enzyme activity | Ellman | 4.84
Cn1cc(-c2cc(C(=O)NN=Cc3ccncc3)no2)c2ccccc21 | enzyme activity |  | > 100
C#CCN(C)CCCCCCOc1cccc(CN(C)c2c3c(nc4ccccc24)CCCC3)c1 | enzyme activity | Ellman | 1.16
O=[N+]([O-])c1c[nH]c(-c2n[nH]c(=S)n2/N=C/c2ccc(Cl)c(Cl)c2)c1 | enzyme activity | Ellman | 14.2
COc1ccc(S(=O)(=O)Oc2ccccc2C=NNC(=O)c2ccc(F)cc2)cc1 | enzyme activity | Ellman | 0.107
Cn1cc(-c2cc(C(=O)NN=Cc3ccccc3Cl)no2)c2ccccc21 | enzyme activity |  | > 100
C#CCN(C)CCOc1cccc(CN(C)c2c3c(nc4ccccc24)CCCC3)c1 | enzyme activity | Ellman | 4.21
